Results reported in ChEMBL document CHEMBL4689842, “EUbOPEN Chemogenomics Library wave 1” (2021).
Several values for one entry are separate records, joined by “and”; a condition that tells them apart may be missing. Identical values can stand only once.

Tested on: Fibroblast
Assay: Multiplex assay against human fibroblast
Format: toxicity, cell-based
Details: 1 µM, compound concentration 1 uM
Outline: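 Compound was added to live cells that had been stained at seeding with Hoechst33342, BioTracker Green Microtubule Cytoskeleton Dye, MitoTracker Red and Annexin V Alexa Fluor 680, and imaging followed on a CQ1 microscope at 37°C and 5% CO2. CellPathfinder machine-learning gating divided cells into Hoechst high-intensity objects or normal cells, normal cells into healthy, pyknosed or fragmented nuclei, and pyknosed cells into mitotic or apoptotic. Tubulin, mitochondrial-mass and membrane-permeability phenotypes are per cents of healthy-nucleus cells.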

Compound: Cn1cc(C2=C(c3cn(C4CCN(Cc5ccccn5)CC4)c4ccccc34)C(=O)NC2=O)c2ccccc21 [ENZASTAURIN]
- Population Apoptotic (%) (12 h, replicate 1): 79% and 42%
- Population Fragmented Nuclei (%) (12 h, replicate 1): 34% and 40%
- Population Healthy Nuclei (%) (12 h, replicate 1): 49% and 35%
- Population Membrane Permeable-Phenotype (%) (12 h, replicate 1): 8% and 7%
- Population Mitotic Cells (%) (12 h, replicate 1): 20% and 57%
- Population Normal (%) (12 h, replicate 1): 84% and 33%
- Population Pyknosed Nuclei (%) (12 h, replicate 1): 15% and 23%
- Total Cell Count (12 h, replicate 1): 220 and 479
- Population Apoptotic (%) (12 h, replicate 2): 66% and 55%
- Population Fragmented Nuclei (%) (12 h, replicate 2): 70% and 45%
- Population Healthy Nuclei (%) (12 h, replicate 2): 19% and 34%
- Population Hoechst High Intensity Objects (%) (12 h, replicate 2): 30% and 51%
- Population Membrane Permeable-Phenotype (%) (12 h, replicate 2): 16% and 0%
- Population Mitochondria Different-Phenotype (%) (12 h, replicate 2): 25% and 60%
- Population Mitotic Cells (%) (12 h, replicate 2): 33% and 44%
- Population Normal (%) (12 h, replicate 2): 69% and 48%
- Population Pyknosed Nuclei (%) (12 h, replicate 2): 9% and 20%
- Total Cell Count (12 h, replicate 2): 88 and 91
- Population Apoptotic (%) (24 h, replicate 1): 64% and 73%
- Population Fragmented Nuclei (%) (24 h, replicate 1): 47% and 27%
- Population Healthy Nuclei (%) (24 h, replicate 1): 23% and 58%
- Population Membrane Permeable-Phenotype (%) (24 h, replicate 1): 6% and 3%
- Population Mitotic Cells (%) (24 h, replicate 1): 35% and 26%
- Population Normal (%) (24 h, replicate 1): 28% and 83%
- Population Pyknosed Nuclei (%) (24 h, replicate 1): 28% and 13%
- Total Cell Count (24 h, replicate 1): 427 and 225
- Population Apoptotic (%) (24 h, replicate 2): 33% and 90%
- Population Fragmented Nuclei (%) (24 h, replicate 2): 67% and 50%
- Population Healthy Nuclei (%) (24 h, replicate 2): 26% and 19%
- Population Hoechst High Intensity Objects (%) (24 h, replicate 2): 34% and 50%
- Population Membrane Permeable-Phenotype (%) (24 h, replicate 2): 7% and 14%
- Population Normal (%) (24 h, replicate 2): 65% and 49%
- Total Cell Count (24 h, replicate 2): 75 and 73
